Experiment [1] can be described thus: Inhibition of bacterial MBP-fused NDM1 expressed in Escherichia coli BL21(DE3) ausing chromacef as substrate preincubated for 20 mins followed by substrate addition measured after 0.3 mins. Further details: species or system Bacteria. The procedure, abridged: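 Preincubated 20 min, then 3 μM substrate (~3×KM) added. A442 followed ~0.3 min at 25 °C. Activity scaled to uninhibited (100%) and no-enzyme (0%) controls, fitted to a Hill-type equation.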

Experiment [2] in a line: Inhibition of bacterial MBP-fused NDM1 expressed in Escherichia coli BL21(DE3) ausing fluorocillin as substrate preincubated for 20 mins followed by substrate addition measured at 1 sec time interval for 25 mins by fluorescence assay. The arrangement: species or system Bacteria. The procedure, abridged: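 NDM-1 pre-incubated 20 min with inhibitor (final 100 μM to 1 nM) in 50 mM HEPES pH 7.0 with 2 mM CHAPS. Reaction started with fluorocillin (final 87 nM, below KM), NDM-1 final 25 pM. Fluorescence read at λex/em 495/525 nm, 10 reads over ~25 min.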

The target of experiment [3] is Metallo-beta-lactamase type 2 (Serratia marcescens) (UniProt P52699). Description: Inhibition of Serratia marcescens IMP1 expressed in Escherichia coli BL21(DE3) at 50 uM using chromacef as substrate preincubated for 10 mins followed by substrate addition measured after 20 mins by HTS assay relative to control. The procedure, abridged:
(§1)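 Colorimetric chromacef screen, final 50 mM HEPES, 2 mM CHAPS, pH 7.0. Substrate added at 3 μM (NDM-1, ~3×KM), 7.2 μM (IMP-1) or 16 μM (VIM-2). […] Percent inhibition calculated.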

The target of experiment [4] is Beta-lactamase VIM-2 (Pseudomonas aeruginosa) (UniProt Q9K2N0). Description: Inhibition of Pseudomonas aeruginosa VIM2 expressed in Escherichia coli BL21(DE3) at 50 uM using chromacef as substrate preincubated for 10 mins followed by substrate addition measured after 20 mins by HTS assay relative to control. The procedure, abridged:
as §1

In experiment [5] the test system is Bacteria. Description: Inhibition of bacterial MBP-fused NDM1 expressed in Escherichia coli BL21(DE3) at 50 uM using chromacef as substrate preincubated for 10 mins followed by substrate addition measured after 20 mins by HTS assay relative to control. The procedure, abridged: as §1
The nature of experiment [6]: Inhibition of bacterial NDM1. The arrangement: species or system Bacteria. The procedure, abridged: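 Chromogenic NDM-1 assay: enzyme (3 nM) pre-incubated 20 min with ~20 inhibitor concentrations in 50 mM HEPES, 1% DMSO, pH 7.0. Chromacef substrate 3 μM (~3×KM). Absorbance at 442 nm followed ~0.3 min at 25 °C.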
For experiment [7], the system named is Bacteria. The experiment can be described thus: Inhibition of bacterial MBP-fused NDM1 expressed in Escherichia coli BL21(DE3) ausing fluorocillin as substrate preincubated for 20 mins followed by substrate addition measured at 1 sec time interval for 25 mins in presence of ZnSO4 by fluorescence assay.
Experiment [8] deals with Bacteria. The experiment can be described thus: Binding affinity to bacterial CoCoNDM-1 expressed in Escherichia coli BL21(DE3) assessed as metal stripping at 1 to 2 equiv by 1H NMR spectroscopic method. The procedure, abridged:
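Apo-NDM-1 concentrated to ~1 mM and loaded with 2 equiv CoCl2. Samples in 50 mM HEPES, 150 mM NaCl, 10% D2O, pH 6.8. Compounds from 50–100 mM DMSO stocks titrated in ~5 μL aliquots. 1H spectra recorded at 292 K, 300.16 MHz.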

The nature of experiment [9]: Metal chelating activity assessed as Co2+-compound complex formation at 1 equiv by 1H NMR spectroscopic method. It is filed as functional. The procedure, abridged:
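Apo-NDM-1 concentrated to ~1 mM and given 2 equivalents of CoCl2, in 50 mM HEPES, 150 mM NaCl, 10% D2O, pH 6.8. Compounds, from DMSO stocks of 50–100 mM, titrated in. 1H NMR spectra recorded at 292 K at 300.16 MHz.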

Experiment [10] relates to Bacteria. The experiment can be described thus: Binding affinity to bacterial CoCoNDM-1 expressed in Escherichia coli BL21(DE3) assessed as CoCoNDM-1-compound ternary complex formation at 1 equiv by 1H […] spectroscopic method.
Experiment [11] concerns Bacteria. The experiment can be described thus: Binding affinity to bacterial CoCoNDM-1 expressed in Escherichia coli BL21(DE3) assessed as metal stripping at 1 to 2 equiv after 30 mins by UV-Visible spectroscopic method. The procedure, abridged: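 Apo-NDM-1 at 300 μM in 50 mM HEPES, 150 mM NaCl, pH 6.8, loaded with 2 molar equiv CoCl2. […] Absorbance read 300–700 nm at 25 °C as difference spectra against buffer blank, normalized at 700 nm.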

The subject of experiment [12] is Bacteria. Description: Binding affinity to bacterial NDM-1 expressed in Escherichia coli BL21(DE3) assessed as Zn2+ stripping up to 128 uM after 30 mins by equilibrium dialysis method. The procedure, abridged: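 NDM-1 (8 μM final) in 50 mM HEPES pH 7.5 mixed with compound at 0–128 μM for 30 min. Then dialyzed 4 h against metal-free 50 mM HEPES pH 7.5. Residual Zn(II) measured by ICP-AES at 213.856 nm.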
For orientation: In equilibrium dialysis only unbound substance equilibrates across the membrane.

Experiment [13] has as its system Bacteria. The experiment can be described thus: Binding affinity to bacterial NDM-1 expressed in Escherichia coli BL21(DE3) assessed as intrinsic tryptophan fluorescence quenching up to 32 uM after 30 mins by luminescence spectrometric method relative to control. The procedure, abridged:
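NDM-1 at 2 μM final in 50 mM HEPES pH 7.5 mixed with compound at 4–32 μM, incubated 30 min. Emission scanned 300–400 nm with excitation at 280 nm. Relative tryptophan fluorescence read at 348 nm, with buffer set to 0% and inhibitor-free NDM-1 to 100%. Control run with 2 μM L-tryptophan in place of enzyme.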

In the next experiment the target is Beta-lactamase VIM-2 (Pseudomonas aeruginosa, UniProt Q9K2N0). The experiment can be described thus: Inhibition of Pseudomonas aeruginosa VIM2 expressed in Escherichia coli BL21(DE3) using fluorocillin as substrate preincubated for 10 mins followed by substrate addition measured after 20 mins by HTS assay.
A short description of experiment [14]: Fluorescence quenching activity assessed as reduction in tryptophan fluorescence up to 32 uM after 30 mins by luminescence spectrometric method. The procedure, abridged: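 NDM-1 (2 μM final) in 50 mM HEPES pH 7.5 with compound at 4–32 μM for 30 min. Excitation 280 nm, emission scanned 300–400 nm, intensity taken at 348 nm. Scaled with buffer as 0% and inhibitor-free enzyme as 100%. Free L-tryptophan (2 μM) run as control.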

pIC50: −log10 of the molar value. The source made the active and inactive calls. The rule behind the calls is not given here. Some results are limits rather than exact numbers.

Chain of Metallo-beta-lactamase type 2 (Serratia marcescens) (P52699 19-246 limits assumed): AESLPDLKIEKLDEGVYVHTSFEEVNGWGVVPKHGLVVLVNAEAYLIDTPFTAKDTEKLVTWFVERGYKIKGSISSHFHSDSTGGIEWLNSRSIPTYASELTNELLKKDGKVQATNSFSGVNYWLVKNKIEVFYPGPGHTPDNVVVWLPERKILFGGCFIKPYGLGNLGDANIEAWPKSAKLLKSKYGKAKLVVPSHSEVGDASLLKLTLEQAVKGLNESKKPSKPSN

The term pIC50 denotes the negative decadic logarithm of the IC50, by convention in mol/L. Read a high pIC50 as a low IC50. In the case of `O=C(O)c1cc(-c2ccc(O)cc2)cc(C(=O)O)n1`, the pIC50 is 6.18 in [1] and 6.41 in experiment [2]. In the case of `O=C(O)c1cc(-c2cccc(O)c2)cc(C(=O)O)n1`, the pIC50 in experiment [1] is 6.22; in experiment [2] it was 6.37. Regarding `O=C(O)c1cccc(C(=O)NCCc2ccccc2)n1`, the pIC50 in experiment [1] is below 4.30. Still for that read-out and setting: the value for `CN(C)c1cc(C(=O)O)nc(C(=O)O)c1` was 4.87; that for `O=C(O)c1cccc(C(=O)NC2CCCC2)n1` was below 4.30.

For `CN(C)c1cccc(-c2cc(C(=O)O)nc(C(=O)O)c2)c1`, the values for the pIC50 in experiment [1] and in experiment [2] were 6.09 and 6.37, respectively. Take `O=C(O)c1cc(NCc2cccs2)cc(C(=O)O)n1`: the pIC50 in experiment [1] was 5.28. The compound `O=C(O)c1cccc(C(=O)NC2CCCCC2)n1` gave a pIC50 in experiment [1] below 4.30. `O=C(O)c1cccc(C(=O)NCc2ccccc2)n1`: the pIC50 in experiment [1] was below 4.30. The same measure, in the same setting: the figure for `CC(C)NC(=O)c1cccc(C(=O)O)n1` is below 4.30; for `O=C(O)c1cc(NCCc2ccccc2)cc(C(=O)O)n1` it is 5.04. The same measure, in the same setting: the figure for `O=C(O)c1cc(-c2ccccc2)cc(C(=O)O)n1` is 6.00. Regarding `COc1ccccc1-c1cc(C(=O)O)nc(C(=O)O)c1`, the pIC50 in experiment [1] and in experiment [2] was 6.30 throughout. Take `O=C(O)c1cc(NCc2ccccc2)cc(C(=O)O)n1`: the pIC50 in [1] was 5.08.

In [1], `O=C(O)c1cccc(C(=O)NCc2ccco2)n1` showed a pIC50 below 4.30. `O=C(O)c1cccc(C(=O)Nc2ccccc2)n1` showed a pIC50 in [1] below 4.30.

In turn, `CC(C)[C@@H](NC(=O)c1cccc(C(=O)O)n1)C(=O)O` had a negative logarithm of the IC50 (pIC50) in experiment [1] of 4.66. By inhibition is commonly meant the change of the read-out against control, counted positive when it falls. Take `O=C(O)c1ccc2cccc(O)c2n1`: the inhibition (in experiment [3]; in experiment [4]; in the experiment with Bacteria [5]) was above 60% in each case. As for `O=C(O)c1cccc(C(=O)NCc2nccs2)n1`, the pIC50 in [1] was 4.62. In [1], `O=C(O)c1cc(Nc2ccccc2)cc(C(=O)O)n1` showed a pIC50 of 5.47. In turn, `N[C@@H](CN[C@@H](CN[C@@H](CC(=O)O)C(=O)O)C(=O)O)C(=O)O` gave a pIC50 in [6] of 5.40. Consider `CC(C)CNC(=O)c1cccc(C(=O)O)n1`, for which the pIC50 in [1] was below 4.30. The same measure, in the same setting: the value for `O=C(O)c1cc(NCc2ccc3c(c2)OCO3)cc(C(=O)O)n1` was 5.24. `NCCNCc1ccc(C(=O)N[C@H]2Cc3cccc(C(=O)O)c3O[B-]2(O)O)cc1` showed a pIC50 in experiment [6] of 8.40. In the case of `O=C(O)c1cccc(C(=O)O)n1` [DIPICOLINIC ACID], the inhibition (in experiment [3]; in experiment [4]; in the experiment with Bacteria [5]) was above 60% throughout. Besides, the pIC50 is 6.28 in experiment [1], 6.39 in experiment [2] and 5.78 against Beta-lactamase VIM-2. In the experiment with Bacteria [7], the inhibition entry was “inactive”. For the same compound, the result (in the experiment on Bacteria [8]; in [9]; in the experiment on Bacteria [10]; with Bacteria [11]; with Bacteria [12]) was Active. Besides, the Activity in the experiment on Bacteria [13] came out at 20%. On to `O=C(Nc1cccc(-c2cc(C(=O)O)nc(C(=O)O)c2)c1)c1ccccc1`, for which the values for the pIC50 in experiment [1] and in experiment [2] were 6.07 and 6.89, respectively. As for `c1cnc2c(c1)ccc1cccnc12`, the inhibition (in [3]; in [4]; in the experiment on Bacteria [5]) was above 60% in each case. Take `O=C(O)c1cc(Cl)cc(C(=O)O)n1`: the pIC50 in experiment [1] is 5.30. For `Nc1ccc(-c2cc(C(=O)O)nc(C(=O)O)c2)cc1`, the pIC50 was 5.99 in experiment [1] and 6.27 in [2]. Regarding `Oc1ccc[nH]c1=S`, the inhibition (in experiment [3]; in experiment [4]; in the experiment on Bacteria [5]) was above 60% each time. Turning to `Oc1c(I)cc(Cl)c2cccnc12`, the inhibition (in experiment [3]; in [4]; in the experiment on Bacteria [5]) was above 60% in each case. `CN(C)c1ccc(-c2cc(C(=O)O)nc(C(=O)O)c2)cc1`: the pIC50 in [1] is 6.24; in [2] it was 6.72.

Turning to `O=C(O)CN(CCN(CC(=O)O)CC(=O)O)CC(=O)O`, the outcome in the experiment on Bacteria [8], with Bacteria [11] and with Bacteria [12] was Active. Also, the Activity in the experiment with Bacteria [13] was below 10%. Further, in [14], the outcome was inactive. Take `CC(=O)Nc1cccc(-c2cc(C(=O)O)nc(C(=O)O)c2)c1`: the values for the pIC50 in experiment [1] and in [2] were 6.00 and 6.03, respectively. As to `COc1ccc(Nc2cc(C(=O)O)nc(C(=O)O)c2)cc1`, in experiment [1], the pIC50 is 5.35.

Take `O=C(O)c1cccc(C(=O)NCc2cccs2)n1`: the pIC50 in [1] is below 4.30. In the case of `O=C(Cc1ccccc1)Nc1cccc(-c2cc(C(=O)O)nc(C(=O)O)c2)c1`, the pIC50 in [1] was 6.07; in [2] it was 6.23. In the case of `O=C(O)c1cc(NCc2ccco2)cc(C(=O)O)n1`, the pIC50 in experiment [1] is 5.31. On the same count and under the same terms, the figure for `O=C(O)c1cccc(C(=O)NCCc2cccs2)n1` is below 4.30.

In the case of `O=C(O)c1cccc(C(=O)NCC2CCCO2)n1` (stereo not given), the pIC50 in experiment [1] is below 4.30.

In the case of `O=C(O)c1cc(-c2ccccc2O)cc(C(=O)O)n1`, the pIC50 was 6.28 in experiment [1] and 6.89 in [2].

In experiment [1], `O=C(O)CNC(=O)c1cccc(C(=O)O)n1` showed a pIC50 of 4.31.

Take `O=C(O)c1cccc(-c2cc(C(=O)O)nc(C(=O)O)c2)c1`: the results for the pIC50 in experiment [1] and in experiment [2] were 6.05 and 6.70, respectively. On to `COc1ccc(NC(=O)c2cccc(C(=O)O)n2)cc1`, for which, in [1], the pIC50 is below 4.30. For the compound `O=C(O)c1cccc(C(=O)N2CCCCC2)n1`, the pIC50 in [1] was below 4.30. With `COc1cccc(-c2cc(C(=O)O)nc(C(=O)O)c2)c1`, the negative-log IC50 (pIC50) in experiment [1] was 6.10; in experiment [2] it was 5.97.

`COc1ccc(CNc2cc(C(=O)O)nc(C(=O)O)c2)cc1` showed a pIC50 in experiment [1] of 5.14.

Turning to `O=C(O)c1cccc(C(=O)NCc2ccc3c(c2)OCO3)n1`, the pIC50 in experiment [1] was below 4.30. Turning to `c1ccc(C2=NCCS2)nc1`, the inhibition (in experiment [3]; in experiment [4]; in the experiment with Bacteria [5]) was above 60% each time. `COc1ccc(CNC(=O)c2cccc(C(=O)O)n2)cc1` had a pIC50 in experiment [1] below 4.30. For `COc1ccc(-c2cc(C(=O)O)nc(C(=O)O)c2)cc1`, the pIC50 in [1] was 6.37; in experiment [2], 6.42.
